Experiments:
[1] = Negative log of Langmuir's alpha constant (-log alpha), which is inversely proportional to the effective binding constant (protein binding); format: ADME
Escherichia coli [2] = assay: Minimum inhibitory concentration (bacteriostatic) against Escherichia coli at pH 7.4; format: functional
Escherichia coli [3] = assay: Minimum inhibitory concentration (bacteriostatic) against Escherichia coli at pH 7.2 (Sauterne''s medium); format: functional
[4] = Compound is evaluated for […] log k; format: physicochemical; settings: octanol/water
Method in brief: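 Log k' was measured by reverse-phase HPLC on dry-packed deactivated C18/Corasil columns (10 and 50 cm, 2-mm i.d.) at 22 °C, flow 1 mL/min, with UV detection at 254 nm. The mobile phase was methanol-modified aqueous phosphate buffer at μ 0.15. Void time came from methanol injection, and k' = (tr − t0)/t0.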

[5] = Negative log of molar concentration (-log ED50) required to reduce cell division by 50% in Arbacia egg; format: functional
Oryctolagus cuniculus = organism: Oryctolagus cuniculus; assay: Negative log of minimum effective dose (moles per kilogram) in rabbits (hypnotic); format: functional
[6] = (§1) pKa value is evaluated; format: physicochemical
Rattus norvegicus = organism: Rattus norvegicus; format: functional
[7] = pKa value is evaluated; activity is unretained; format: physicochemical
Method in brief: (§2)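 Determined in-house by computer-controlled spectrophotometric titration (absorbance vs. pH) of each sulfonamide. Samples were in buffered aqueous solution of HCl/HOAc/Mops/glycine, 0.0005 N each. A manual wavelength scan of each compound set the wavelength at which its titration was run.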

[8] = as §1; format: physicochemical; method in brief: as §2; remark: listed apart in the source
[9] = A pKa value is evaluated; format: physicochemical
[10] = ACompound is evaluated for […] log k; format: physicochemical; settings: octanol/water
Method in brief: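 Log k' was measured by reverse-phase HPLC on dry-packed deactivated C18/Corasil columns (10 and 50 cm, 2-mm i.d.) at 22 °C, flow 1 mL/min, with UV detection at 254 nm. The mobile phase was methanol-modified aqueous phosphate buffer at μ 0.15. Calculated pH was 7.45 for sulfonamides and 7.31 for barbiturates. Void time came from methanol injection, and k' = (tr − t0)/t0.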

SMILES | -Log alpha [1] | -Log C (Escherichia coli [2]) | -Log C (Escherichia coli [3]) | Log K [4] | -Log ED50 [5] | -Log C (Oryctolagus cuniculus) | pKa [6] | also measured
Nc1ccc(S(N)(=O)=O)cc1 [SULFANILAMIDE] | -2.98 | 2.824 | -2.11 | – | – | – | – | –
C=CCC1(CC=C)C(=O)NC(=O)NC1=O [ALLOBARBITAL] | – | – | – | 0.6 | 1.79 | 3.54 | – | –
C=CCC1(CC(C)C)C(=O)NC(=O)NC1=O [BUTALBITAL] | – | – | – | 1.01 | – | 3.63 | 7.54 | -Log C (Rattus norvegicus): 2.8
CCCC(C)C1(CC)C(=O)NC(=O)NC1=O (stereo not drawn) [PENTOBARBITAL] | – | – | – | 1.32 | 2.92 | 4.05 | 8.02 | -Log C (Rattus norvegicus): 3.07
Cc1cc(NS(=O)(=O)c2ccc(N)cc2)no1 [SULFAMETHOXAZOLE] | -2.51 | 4.634 | 0.06 | – | – | – | – | –
CC(=O)NS(=O)(=O)c1ccc(N)cc1 [SULFACETAMIDE] | -3.15 | 3.248 | -0.52 | – | – | – | – | Log K [7]: activity is unretained; pKa [8]: 5.78
CCC1(CCC(C)C)C(=O)NC(=O)NC1=O [AMOBARBITAL] | – | – | – | 1.33 | 2.82 | – | – | –
CCC(C)C1(CC)C(=O)NC(=O)NC1=O (stereo not drawn) [BUTABARBITAL] | – | – | – | – | – | 3.63 | – | pKa [9]: 7.89; Log K [10]: 0.95
Nc1ccc(S(=O)(=O)Nc2ncccn2)cc1 [SULFADIAZINE] | -2.99 | 4.337 | -0.08 | 0.223 | – | – | – | –
Cc1cc(C)nc(NS(=O)(=O)c2ccc(N)cc2)n1 [SULFAMETHAZINE] | -2.28 | – | 0.11 | 1.49 | – | – | 7.7 | –
Nc1ccc(S(=O)(=O)Nc2nccs2)cc1 [SULFATHIAZOLE] | -2.45 | 4.597 | -0.18 | 0.887 | – | – | 7.25 | –
C=CCC1(C(C)C#CCC)C(=O)NC(=O)N(C)C1=O (stereo not drawn) [METHOHEXITAL] | – | – | – | 1.96 | – | 4.74 | 4.74 | –
CN1C(=O)NC(=O)C(C)(C2=CCCCC2)C1=O (stereo not drawn) [HEXOBARBITAL] | – | – | – | 1.13 | – | 4.37 | – | pKa [9]: 7.36
CCCC(C)C1(CC)C(=O)NC(=S)NC1=O (stereo not drawn) [THIOPENTAL] | – | – | – | 1.52 | – | 3.98 | – | –
CCC1(C2=CCCCC2)C(=O)NC(=O)NC1=O [CYCLOBARBITAL] | – | – | – | 0.91 | 2.24 | – | 7.36 | –
C=CCC1(C(C)CCC)C(=O)NC(=S)NC1=O (stereo not drawn) [THIAMYLAL] | – | – | – | 1.72 | – | 4.15 | – | –
CCC1(CC)C(=O)NC(=O)NC1=O [BARBITAL] | – | – | – | 0.16 | 1.49 | 3.09 | 7.75 | -Log C (Rattus norvegicus): 1.32
CCC1(c2ccccc2)C(=O)NC(=O)NC1=O [PHENOBARBITAL] | – | – | – | 0.56 | 2.02 | 3.32 | 7.26 | -Log C (Rattus norvegicus): 1.88
Cc1noc(NS(=O)(=O)c2ccc(N)cc2)c1C [SULFISOXAZOLE] | -1.73 | 4.56 | -0.45 | 0.762 | – | – | – | –
Cc1ccnc(NS(=O)(=O)c2ccc(N)cc2)n1 [SULFAMERAZINE] | -2.23 | 4.469 | 0.06 | 0.829 | – | – | 6.98 | –
CCC1(CC)C(=O)NC(=O)N(C)C1=O [METHARBITAL] | – | – | – | 0.71 | – | 3.12 | – | –
COc1ccc(NS(=O)(=O)c2ccc(N)cc2)nn1 [SULFAMETHOXYPYRIDAZINE] | -1.75 | 4.57 | 0 | 1.35 | – | – | 7.2 | –
C=CCC1(C(C)CCC)C(=O)NC(=O)NC1=O (stereo not drawn) [SECOBARBITAL] | – | – | – | 1.52 | 3.62 | 4.2 | 7.92 | -Log C (Rattus norvegicus): 3.19
C=CCC1(C(C)C)C(=O)NC(=O)NC1=O [APROBARBITAL] | – | – | – | 0.75 | 2.01 | 3.6 | 7.73 | -Log C (Rattus norvegicus): 2.41
[H]/N=C(/N)NS(=O)(=O)c1ccc(N)cc1 [SULFAGUANIDINE] | – | – | 1.81 | -0.00612 | – | – | 12 | –
